Data set [1] concerns Rattus norvegicus. The data set can be described thus: Distribution of radioactivity of radiolabeled compound in heart of female rats 30 minutes after intravenous administration. The data set is classed as ADME, organism-based. To be noted: in vivo, 0.5 h.
Data set [2] concerns Rattus norvegicus. Description: Distribution of radioactivity of radiolabeled compound in blood of female rats 30 minutes after intravenous administration. The data set is classed as ADME, organism-based. To be noted: in vivo, 0.5 h.
In data set [3] the test system is Rattus norvegicus. Description: Distribution of radioactivity of radiolabeled compound in liver of female rats 30 minutes after intravenous administration. The data set is classed as ADME, organism-based. Particulars: in vivo, 0.5 h.
Data set [4] has as its system Rattus norvegicus. Description: Distribution of radioactivity of radiolabeled compound in lung of female rats 5 minutes after intravenous administration. Particulars: in vivo. The data set is classed as ADME, organism-based.
For data set [5], the system named is Rattus norvegicus. Description: Polyacrylamide Gel Electrophoresis (PAGE) analysis of rat plasma 5 minutes after intravenous administration of radiolabeled compound in stacking gel. The data set is classed as functional, organism-based. A digest of the protocol: (§1)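 ¹²⁵I-labeled compound, radioiodinated by exchange in a pivalic acid melt, solubilized in normal saline with Tween 20 and given iv to adult female Sprague–Dawley rats (200–250 g), 5–30 μCi/animal, 3–4 rats per time point. Plasma was run on polyacrylamide gels. Gels were sectioned and gamma counted. Radioactivity per band (stacking gel, LDL, HDL, albumin, below albumin) is given as % of total applied; mean ± SEM, n = 3-5.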

The test system of data set [6] is Rattus norvegicus. Description: Distribution of radioactivity of radiolabeled compound in blood of female rats 5 minutes after intravenous administration. Format: ADME, organism-based. To be noted: in vivo.
In data set [7] the test system is Rattus norvegicus. Description: Polyacrylamide Gel Electrophoresis (PAGE) analysis of rat plasma 30 minutes after intravenous administration of radiolabeled compound in low-density lipoprotein. The data set is classed as functional, organism-based. A digest of the protocol:
(§2)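 Gels were sectioned and counted in a γ counter. Radioactivity in each band (stacking gel, LDL, HDL, albumin, below albumin) is expressed as a percentage of the total radioactivity applied to the gel, ± SEM, n = 3-5.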

Data set [8] has as its system Rattus norvegicus. The data set can be described thus: Polyacrylamide Gel Electrophoresis (PAGE) analysis of rat plasma 30 minutes after intravenous administration of radiolabeled compound concentration of stacking gel. Format: functional, organism-based. A digest of the protocol:
as §2

The subject of data set [9] is Rattus norvegicus. The data set can be described thus: Polyacrylamide Gel Electrophoresis (PAGE) analysis of rat plasma 30 minutes after intravenous administration of radiolabeled compound in high density lipoprotein. The data set is classed as functional, organism-based. A digest of the protocol: as §2
In data set [10] the test system is Rattus norvegicus. The data set can be described thus: Polyacrylamide Gel Electrophoresis (PAGE) analysis of rat plasma 5 min after intravenous administration of radiolabeled compound in albumin. Format: functional, organism-based. A digest of the protocol: as §2
The test system of data set [11] is Rattus norvegicus. The data set can be described thus: Distribution of radioactivity of radiolabeled compound in kidney of female rats 30 minutes after intravenous administration. The data set is classed as ADME, organism-based. Particulars: in vivo, 0.5 h.
Data set [12] concerns Rattus norvegicus. The data set can be described thus: Distribution of radioactivity of radiolabeled compound in heart of female rats 5 minutes after intravenous administration. To be noted: in vivo. The data set is classed as ADME, organism-based.
Data set [13] concerns Rattus norvegicus. The data set can be described thus: Distribution of radioactivity of radiolabeled compound in kidney of female rats 5 minutes after intravenous administration. Particulars: in vivo. The data set is classed as ADME, organism-based.
In data set [14] the test system is Rattus norvegicus. The data set can be described thus: Distribution of radioactivity of radiolabeled compound in liver of female rats 5 minutes after intravenous administration. The data set is classed as ADME, organism-based. To be noted: in vivo.
Data set [15] deals with Rattus norvegicus. Description: Polyacrylamide Gel Electrophoresis (PAGE) analysis of rat plasma 5 minutes after intravenous administration of radiolabeled compound in low-density lipoprotein. Format: functional, organism-based. The method, boiled down:
as §1

Data set [16] has as its system Rattus norvegicus. The data set can be described thus: Distribution of radioactivity of radiolabeled compound in lung of female rats 30 minutes after intravenous administration. Format: ADME, organism-based. Particulars: in vivo, 0.5 h.
The test system of data set [17] is Rattus norvegicus. The data set can be described thus: Polyacrylamide Gel Electrophoresis (PAGE) analysis of rat plasma 30 minutes after intravenous administration of radiolabeled compound in albumin. Format: functional, organism-based. The method, boiled down: as §2
Data set [18] deals with Rattus norvegicus. The data set can be described thus: Polyacrylamide Gel Electrophoresis (PAGE) analysis of rat plasma 30 minutes after intravenous administration of radiolabeled compound (below albumin ). The data set is classed as functional, organism-based. The method, boiled down: as §2
Data set [19] deals with Rattus norvegicus. Description: Polyacrylamide Gel Electrophoresis (PAGE) analysis of rat plasma 5 minutes after intravenous administration of radiolabeled compound in high density lipoprotein. The data set is classed as functional, organism-based. The method, boiled down:
as §1

Data set [20] has as its system Rattus norvegicus. The data set can be described thus: Polyacrylamide Gel Electrophoresis (PAGE) analysis of rat plasma 5 minutes after intravenous administration of radiolabeled compound (below albumin). Format: functional, organism-based. The method, boiled down: as §1
Data set [21] has as its system Rattus norvegicus. Description: Polyacrylamide Gel Electrophoresis (PAGE) analysis of rat plasma 30 minutes after intravenous administration of radiolabeled compound concentration in stacking gel. The data set is classed as functional, organism-based. A digest of the protocol:
as §2

The test system of data set [22] is Rattus norvegicus. The data set can be described thus: Percentage parent compound in rat liver 30 minutes after iv administration of the radiolabeled compound by thin-layer chromatography. The data set is classed as functional. A digest of the protocol:
(§3)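 Liver and plasma were taken at 5 or 30 min. Plasma was extracted by a modified Folch procedure, and liver was homogenized and extracted. Extracts were run on TLC in hexane/ethyl acetate (5:2) for esters or THF/hexane (1:1) for acids, with unlabeled compound as reference. Plates were cut into 1-cm strips and counted. Values are percent ± SEM, n = 3-5.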

Data set [23] deals with Rattus norvegicus. The data set can be described thus: Polyacrylamide Gel Electrophoresis (PAGE) analysis of rat plasma 30 minutes after intravenous administration of radiolabeled compound (below albumin). The data set is classed as functional, organism-based. A digest of the protocol: as §2
For data set [24], the system named is Rattus norvegicus. The data set can be described thus: Percentage […]/CH3OH extract of the radiolabeled compound in rat liver 30 minutes after iv administration. The data set is classed as functional. The method, boiled down:
as §3

For data set [25], the system named is Rattus norvegicus. The data set can be described thus: Percentage […]/CH3OH extract of the radiolabeled compound in rat plasma 30 minutes after iv administration. The data set is classed as functional. The method, boiled down:
as §3

Data set [26] concerns Rattus norvegicus. Description: Polyacrylamide Gel Electrophoresis (PAGE) analysis of rat plasma 30 min after intravenous administration of radiolabeled compound in albumin. The data set is classed as functional, organism-based. The method, boiled down:
as §2

Data set [27] relates to Rattus norvegicus. Description: Percentage […]/CH3OH extract of the radiolabeled compound in rat plasma 5 minutes after iv administration. The data set is classed as functional. The method, boiled down: as §3
In data set [28] the test system is Rattus norvegicus. The data set can be described thus: Polyacrylamide Gel Electrophoresis (PAGE) analysis of rat plasma 5 minutes after intravenous administration of radiolabeled compound (below albumin ). Format: functional, organism-based. A digest of the protocol:
as §1

The test system of data set [29] is Rattus norvegicus. Description: Percentage parent compound in rat liver 5 minutes after iv administration of the radiolabeled compound by thin-layer chromatography. Format: functional. The method, boiled down:
as §3

Data set [30] has as its system Rattus norvegicus. Description: Percentage parent compound in rat plasma 5 minutes after iv administration of the radiolabeled compound by thin-layer chromatography. The data set is classed as functional. A digest of the protocol:
as §3

Data set [31] deals with Rattus norvegicus. Description: Percentage […]/CH3OH extract of the radiolabeled compound in rat liver 5 minutes after iv administration. The data set is classed as functional. The method, boiled down:
as §3

The subject of data set [32] is Rattus norvegicus. Description: Percentage parent compound in rat plasma 30 minutes after iv administration of the radiolabeled compound by thin-layer chromatography. Format: functional. A digest of the protocol: as §3
Data set [33] concerns Rattus norvegicus. The data set can be described thus: Polyacrylamide Gel Electrophoresis (PAGE) analysis of rat plasma 30 min after intravenous administration of radiolabeled compound at in high density. The data set is classed as functional, organism-based. The method, boiled down:
as §2

Data set [34] deals with Rattus norvegicus. Description: Polyacrylamide Gel Electrophoresis (PAGE) analysis of rat plasma 30 min after intravenous administration of radiolabeled compound ( below albumin). Format: functional, organism-based. The method, boiled down: as §2
Data set [35] relates to Rattus norvegicus. The data set can be described thus: Polyacrylamide Gel Electrophoresis (PAGE) analysis of rat plasma 30 minutes after intravenous administration of radiolabeled in stacking gel. Format: functional, organism-based. A digest of the protocol: as §2
The subject of data set [36] is Rattus norvegicus. The data set can be described thus: Polyacrylamide Gel Electrophoresis (PAGE) analysis of rat plasma 5 min after intravenous administration of radiolabeled compound concentration of albumin. Format: functional, organism-based. A digest of the protocol:
as §2

Data set [37] has as its system Rattus norvegicus. The data set can be described thus: Polyacrylamide Gel Electrophoresis (PAGE) analysis of rat plasma 5 minutes after intravenous administration of radiolabeled compound at in high density lipoprotein. Format: functional, organism-based. The method, boiled down:
as §1

Data set [38] has as its system Rattus norvegicus. Description: Polyacrylamide Gel Electrophoresis (PAGE) analysis of rat plasma 30 min after intravenous administration of radiolabeled compound in low density lipoprotein. Format: functional, organism-based. A digest of the protocol: as §2

Data on three molecules can be found in ChEMBL document CHEMBL1123430, “Potential tumor- or organ-imaging agents. 26. Polyiodinated 2-substituted triacylglycerols as hepatographic agents” (J Med Chem, 1986).

SMILES strings stand for the structures.

As to `Nc1c(I)cc(I)c(CCCCCCCCCCCCCCCCC(=O)O)c1I`, the Dose amounted to 1.01% in [1]; 1.23% in data set [2]; 4.37% in [3]; 1.11% in data set [4]; 2.25% in [6]; 1.01% in [11]. The Dose is 1.06% in [12], 0.48% in data set [13], 6.3% in data set [14] and 0.84% in data set [16]. Moreover, the Concentration was found to be 5.2% in data set [5]; 3.2% in data set [7]; 7.6 in [8]; 18.5% in data set [9]; 60 in data set [10]; 4.7% in [15]. The Concentration was 60.6 in [17], 10% in data set [18], 26.6 in data set [19] and 3.5 in data set [20].

As for `CCCCCCCCCCCCCCCC(=O)OCC(COC(=O)CCCCCCCCCCCCCCC)OC(=O)Cc1c(I)cc(I)c(N)c1I`, the Dose in [1] is 0.68%; in data set [2] it was 6.5%; in data set [3], 4%; in data set [4], 1.41%; in data set [6], 6.23%; in data set [11], 0.87%. The Dose is 0.63% in [12], 0.93% in data set [13], 2.96% in data set [14] and 1.34% in [16]. Further, the Concentration is 3% in data set [21]; 9% in [5]; 41.2% in [7]; 0.5 in data set [23]; 53.4% in [9]; 3.3 in data set [10]. Further, the Concentration in data set [26] came out at 1.9; in [28], 3.2; in data set [15] it was 34%; in data set [19], 50.5. For the same molecule, the Activity was determined as 89% in [22]; 83.1% in data set [24]; 81.5% in data set [25]; 89.4% in data set [27]; 91.7% in data set [29]; 97.7% in data set [30]. In addition, the Activity worked out at 91.2% in data set [31] and 91.9% in [32].

As for `Nc1c(I)cc(I)c(CCC(=O)O)c1I`, the Dose in [1] is 4.14%; in [2], 1.15%; in data set [3], 0.77%; in data set [4] it was 1.02%; in data set [6], 2.52%; in [11], 1.54%. The Dose in data set [12] came to 4%; in [13], 2.44%; in data set [14], 1.08%; in [16], 0.45%. Moreover, the Concentration is 13.3% in data set [33]; 10.8 in data set [34]; 4.6% in data set [5]; 11 in data set [35]; 83.6 in data set [36]; 51.5 in data set [26]. For the same molecule, the Concentration in data set [37] is 5.3%; in data set [28], 4.1; in [15] it was 2.4%; in data set [38], 6.9.
